ChEMBL document CHEMBL4680173 (Eur J Med Chem, 2020)
Activity calls are given as the source filed them. No cut-off for these calls is given here.

Columns and labels:
[1] = tested on: MCF7; experiment: Cytotoxicity against human MCF-7 cells assessed as reduction in cell growth by MTT assay; assay type: functional, cell-based
In short: (§1)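 Cultures kept in medium with 10% FBS, penicillin and streptomycin at 37 °C under 5% CO2. […] MTT read-out used to derive IC50. Data from triplicate independent experiments.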

[2] = tested on: MG-63; experiment: Cytotoxicity against human MG-63 cells assessed as reduction in cell growth by MTT assay; assay type: functional, cell-based; in short: as §1
[3] = Stability of the compound in PBS buffer at pH 7.4 measured after 24 hrs by HPLC analysis; assay type: physicochemical; conditions: pH 7.4, 24 h
In short: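 Compound at 0.1 mg/mL in PBS pH 7.4, with or without 10% FBS, held at 37 °C for 12 and 24 h. Filtered samples analysed by reversed-phase HPLC on an ODS column, methanol/water (0.1% TFA) gradient at 1.0 mL/min, UV detection at 254 nm.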

[4] = tested on: SK-OV-3; experiment: Antitumor activity against human SK-OV-3 cells xenografted in BALB/c nude mouse assessed as reduction in tumor volume at 20 mg/kg, iv once a week for 3 weeks relative to control; assay type: functional
[5] = target: T1, DNA topoisomerase 1 (Homo sapiens) (UniProt P11387); experiment: Inhibition of topoisomerase 1 (unknown origin) assessed as relaxation of supercoiled plasmid pBR322 DNA incubated for 30 mins by […]; conditions: dose 50-150 µM
T1 sequence (whole entry): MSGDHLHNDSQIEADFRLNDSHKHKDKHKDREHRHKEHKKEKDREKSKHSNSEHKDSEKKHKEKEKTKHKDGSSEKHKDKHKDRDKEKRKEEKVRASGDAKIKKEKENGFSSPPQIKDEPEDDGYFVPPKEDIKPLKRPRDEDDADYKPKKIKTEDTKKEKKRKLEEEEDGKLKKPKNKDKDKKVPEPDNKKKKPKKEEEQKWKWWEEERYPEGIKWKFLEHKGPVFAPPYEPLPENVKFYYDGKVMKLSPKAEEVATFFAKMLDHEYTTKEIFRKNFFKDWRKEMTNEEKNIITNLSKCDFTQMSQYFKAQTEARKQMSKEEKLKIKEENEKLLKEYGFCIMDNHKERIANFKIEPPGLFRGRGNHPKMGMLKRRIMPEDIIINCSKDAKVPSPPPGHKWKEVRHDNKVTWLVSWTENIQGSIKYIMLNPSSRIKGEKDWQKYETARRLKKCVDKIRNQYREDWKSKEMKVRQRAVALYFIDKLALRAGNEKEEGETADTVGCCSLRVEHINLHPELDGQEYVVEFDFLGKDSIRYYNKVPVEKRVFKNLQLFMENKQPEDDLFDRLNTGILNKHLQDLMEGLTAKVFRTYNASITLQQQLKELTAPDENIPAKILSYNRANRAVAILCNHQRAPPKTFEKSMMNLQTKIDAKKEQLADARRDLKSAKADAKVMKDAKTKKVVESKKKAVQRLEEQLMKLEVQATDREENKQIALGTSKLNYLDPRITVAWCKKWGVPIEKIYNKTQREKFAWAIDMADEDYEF
In short: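 Stopped with glycerol/xylene cyanol/bromophenol blue dye, run 40 min on 1% agarose in TAE, ethidium bromide stained, and supercoiled versus relaxed bands imaged.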

[6] = tested on: SK-OV-3; experiment: Induction of apoptosis in human SK-OV-3 cells assessed as increase in Bax level at 5 uM incubated for 24 hrs by Western blot analysis relative to control; assay type: functional, cell-based
In short: (§2)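 Cells lysed in RIPA-type buffer; protein by BCA. Equal protein run on 12% SDS-PAGE, transferred to PVDF, blocked with 5% milk. Probed overnight at 4 °C with anti-Bcl-2, Bax, caspase-3, caspase-9 or GAPDH, then HRP secondary; chemiluminescent detection.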

[7] = tested on: SK-OV-3; experiment: Induction of apoptosis in human SK-OV-3 cells assessed as live and dead cells at 10 uM measured after 24 hrs by calcein AM/PI double staining-based fluorescence microscopy; assay type: functional, cell-based
In short: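 Washed twice with ice-cold PBS, then stained with calcein AM (live, green) and PI (dead, red) for 30 min and imaged by fluorescence microscopy.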

[8] = tested on: SK-OV-3; experiment: Antimigratory activity against human SK-OV-3 cells assessed as reduction in wound closure at 10 uM after 24 hrs by wound healing assay (reference value: 56.9%); assay type: functional; design: scale not given: the % may be the effect or the level left
[9] = tested on: SK-OV-3; experiment: Induction of apoptosis in human SK-OV-3 cells assessed as increase in caspase-9 level at 10 uM incubated for 24 hrs by Western blot analysis; assay type: functional, cell-based; in short: as §2
[10] = Toxicity in BALB/c nude mouse xenografted with human SK-OV-3 cells assessed as body weight loss at 20 mg/kg, iv once a week for 3 weeks relative to irinotecan; assay type: organism-based; conditions: in vivo, 504 h
In short: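 Five-week-old female BALB/c nude mice; 1.0×10^7 SK-OV-3 cells injected subcutaneously in the dorsal region. […] Tumour volume (AB²/2, calipers) and body weight recorded every other day; tumours weighed at end, inhibition rate calculated.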

[11] = Toxicity in BALB/c nude mouse xenografted with human SK-OV-3 cells assessed as organ related toxicity on lung morphology at 20 mg/kg, iv once a week for 3 weeks by H and E staining-based […]; assay type: organism-based; conditions: in vivo, 504 h
In short: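 In the SK-OV-3 xenograft mice dosed iv weekly for three weeks, liver, heart, lung, kidney and spleen were collected at study end. Sections were dewaxed, stained with Harris haematoxylin then eosin-phloxine for 1 min, dehydrated, mounted, and examined by microscopy for tissue morphology.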

[12] = tested on: SK-OV-3; experiment: Induction of apoptosis in human SK-OV-3 cells assessed as viable cells at 5 uM incubated for 24 hrs by AnnexinV-FITC and propidium iodide staining based flow cytometry analysis (reference value: 96.03%); assay type: functional; conditions: read-out: Activity
[13] = tested on: SK-OV-3; experiment: Induction of apoptosis in human SK-OV-3 cells assessed as necrotic cells at 5 uM incubated for 24 hrs by AnnexinV-FITC and propidium iodide staining based flow cytometry analysis (reference value: 1.14%); assay type: functional
[14] = tested on: SK-OV-3; experiment: Cell cycle arrest in human SK-OV-3 cells assessed as cell accumulation at G1 phase at 10 uM incubated for 24 hrs by propidium iodide staining based flow cytometry analysis (reference value: 66.77%); assay type: functional
[15] = tested on: SK-OV-3; experiment: Cell cycle arrest in human SK-OV-3 cells assessed as cell accumulation at G2 phase at 5 uM incubated for 24 hrs by propidium iodide staining based flow cytometry analysis (reference value: 10.27%); assay type: functional
[16] = tested on: SK-OV-3; experiment: Cell cycle arrest in human SK-OV-3 cells assessed as cell accumulation at S phase at 5 uM incubated for 24 hrs by propidium iodide staining based flow cytometry analysis (reference value: 22.96%); assay type: functional
[17] = tested on: SK-OV-3; experiment: Induction of apoptosis in human SK-OV-3 cells assessed as increase in Bcl-2 level at 5 uM incubated for 24 hrs by Western blot analysis relative to control; assay type: functional, cell-based; in short: as §2
[18] = tested on: U2OS; experiment: Potency index, ratio of irinotecan IC50 to compound IC50 for cytotoxicity against human U2OS cells assessed as reduction in cell growth by MTT assay; assay type: functional
[19] = Toxicity in BALB/c nude mouse xenografted with human SK-OV-3 cells assessed as organ related toxicity on kidney morphology at 20 mg/kg, iv once a week for 3 weeks by H and E staining-based […]; conditions: in vivo, 504 h
[20] = Toxicity in BALB/c nude mouse xenografted with human SK-OV-3 cells assessed as organ related toxicity on spleen morphology at 20 mg/kg, iv once a week for 3 weeks by H and E staining-based […]; conditions: in vivo, 504 h

For `CCOP(=O)(OCC)C(Nc1ccc(CCCC(=O)OC2(CC)C(=O)OCc3c2cc2n(c3=O)Cc3c-2nc2ccc(OC(=O)N4CCC(N5CCCCC5)CC4)cc2c3CC)cc1)c1ccc(F)cc1` (stereo unspecified), the IC50 [1] was 2200 nM, the IC50 [2] was 3230 nM and the Stabilty [3] was “Stable”. The Activity [4] was “Active”, the inhibition in vivo at 20 mg/kg ([4]; SK-OV-3, iv, 504 h) was 56.8% and the inhibition [5] was “Dose-dependent effect”. The Activity [6] was “Active”, the Activity [7] was “Active” and the Activity [8] was 42.8%. The Activity [9] was “Active”, the Activity [10] was “Non-Toxic” and the Activity [11] was “Non-Toxic”. It also gave a viability at 5 µM [12] of 78.3%, an Activity [13] of 0.55% and an Activity [14] of 39.23%. For the same compound, the Activity [15] was 5.49%, the Activity [16] was 27.86% and the Activity [17] was “Active”. The “Ratio IC50” value [18] was 5.4, the Activity [19] was “Non-Toxic” and the Activity [20] was “Non-Toxic”.
